Active and inactive are the calls of the source. The calls are words filed in the database; no cut-off is given here.
Assays:
Format in all cases: cell-based
Glutamate receptor 3 [1] = biological target: T1, Glutamate receptor 3 (Homo sapiens, UniProt P42263); experiment: Blockade of whole cell current in GluA3i-G (unknown origin) transfected in HEK293 cells assessed as fractional occupancy at level O2 by measuring ratio at -60 mV in presence of glutamate at 2 uM by whole cell patch clamp assay (RVB = 0.23 +/- 0.051); conditions: filed as negative allosteric modulator
Procedure, shortened: (§1)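 Single homomeric GluA3i-G channels (flip, G at R/G editing site) were recorded cell-attached for 10–45 min in 5 mM L-glutamate plus 150–200 μM cyclothiazide to block desensitization. Inhibitor at 1 or 2 μM was coapplied with glutamate, and analysis used the steady-state segment. Amplitudes were fitted to closed and O1–O4 conductance levels. Fractional occupancy per level is reported as mean ± SD over 2–3 patches.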

Glutamate receptor 3 [2] = biological target: T1, Glutamate receptor 3; experiment: Blockade of whole cell current in GluA3i-G (unknown origin) transfected in HEK293 cells assessed as opening of conductance level O3 measured at -60 mV in presence of glutamate at 1 uM by whole cell patch clamp assay; procedure, shortened: as §1
Glutamate receptor 3 [3] = biological target: T1, Glutamate receptor 3; experiment: Blockade of whole cell current in GluA3i-G (unknown origin) transfected in HEK293 cells assessed as fractional occupancy at level C by measuring ratio at -60 mV in presence of glutamate at 1 uM by whole cell patch clamp assay (RVB = 0.037 +/- 0.010); conditions: filed as negative allosteric modulator; procedure, shortened: as §1
Glutamate receptor 3 [4] = biological target: T1, Glutamate receptor 3; experiment: Blockade of whole cell current in GluA3i-G (unknown origin) transfected in HEK293 cells assessed as fractional occupancy at level C by measuring ratio at -60 mV in presence of glutamate at 2 uM by whole cell patch clamp assay (RVB = 0.037 +/- 0.010); conditions: filed as negative allosteric modulator; procedure, shortened: as §1
Glutamate receptor 3 [5] = biological target: T1, Glutamate receptor 3; experiment: Blockade of whole cell current in GluA3i-G (unknown origin) transfected in HEK293 cells assessed as opening of conductance level O1 measured at -60 mV in presence of glutamate at 2 uM by whole cell patch clamp assay; conditions: filed as negative allosteric modulator; procedure, shortened: as §1
Glutamate receptor 3 [6] = biological target: T1, Glutamate receptor 3; experiment: Blockade of whole cell current in GluA3i-G (unknown origin) transfected in HEK293 cells assessed as fractional occupancy at level O2 by measuring ratio at -60 mV in presence of glutamate at 1 uM by whole cell patch clamp assay (RVB = 0.23 +/- 0.051); conditions: filed as negative allosteric modulator; procedure, shortened: as §1
Glutamate receptor 3 [7] = biological target: T1, Glutamate receptor 3; experiment: Blockade of whole cell current in GluA3i-G (unknown origin) transfected in HEK293 cells assessed as opening of conductance level O2 measured at -60 mV in presence of glutamate at 2 uM by whole cell patch clamp assay; conditions: filed as negative allosteric modulator; procedure, shortened: as §1
Glutamate receptor 3 [8] = biological target: T1, Glutamate receptor 3; experiment: Blockade of whole cell current in GluA3i-G (unknown origin) transfected in HEK293 cells assessed as fractional occupancy at level O1 by measuring ratio at -60 mV in presence of glutamate at 1 uM by whole cell patch clamp assay (RVB = 0.16 +/- 0.059); conditions: filed as negative allosteric modulator; procedure, shortened: as §1
Glutamate receptor 3 [9] = biological target: T1, Glutamate receptor 3; experiment: Blockade of whole cell current in GluA3i-G (unknown origin) transfected in HEK293 cells assessed as opening of conductance level O2 measured at -60 mV in presence of glutamate at 1 uM by whole cell patch clamp assay; conditions: filed as negative allosteric modulator; procedure, shortened: as §1
Glutamate receptor 3 [10] = biological target: T1, Glutamate receptor 3; experiment: Blockade of whole cell current in GluA3i-G (unknown origin) transfected in HEK293 cells assessed as opening of conductance level O4 measured at -60 mV in presence of glutamate at 2 uM by whole cell patch clamp assay; procedure, shortened: as §1
Glutamate receptor 3 [11] = biological target: T1, Glutamate receptor 3; experiment: Blockade of whole cell current in GluA3i-G (unknown origin) transfected in HEK293 cells assessed as opening of conductance level O4 measured at -60 mV in presence of glutamate at 1 uM by whole cell patch clamp assay; procedure, shortened: as §1
Glutamate receptor 3 [12] = biological target: T1, Glutamate receptor 3; experiment: Blockade of whole cell current in GluA3i-G (unknown origin) transfected in HEK293 cells assessed as fractional occupancy at level O4 by measuring ratio at -60 mV in presence of glutamate at 1 uM by whole cell patch clamp assay (RVB = 0.14 +/- 0.050); conditions: filed as negative allosteric modulator; procedure, shortened: as §1
Glutamate receptor 3 [13] = biological target: T1, Glutamate receptor 3; experiment: Blockade of whole cell current in GluA3i-G (unknown origin) transfected in HEK293 cells assessed as opening of conductance level O1 measured at -60 mV in presence of glutamate at 1 uM by whole cell patch clamp assay; conditions: filed as negative allosteric modulator; procedure, shortened: as §1
Glutamate receptor 3 [14] = biological target: T1, Glutamate receptor 3; experiment: Blockade of whole cell current in GluA3i-G (unknown origin) transfected in HEK293 cells assessed as fractional occupancy at level O3 by measuring ratio at -60 mV in presence of glutamate at 2 uM by whole cell patch clamp assay (RVB = 0.44 +/- 0.14); conditions: filed as negative allosteric modulator; procedure, shortened: as §1
Glutamate receptor 3 [15] = biological target: T1, Glutamate receptor 3; experiment: Blockade of whole cell current in GluA3i-G (unknown origin) transfected in HEK293 cells assessed as fractional occupancy at level O3 by measuring ratio at -60 mV in presence of glutamate at 1 uM by whole cell patch clamp assay (RVB = 0.44 +/- 0.14); conditions: filed as negative allosteric modulator; procedure, shortened: as §1
Glutamate receptor 3 [16] = biological target: T1, Glutamate receptor 3; experiment: Blockade of whole cell current in GluA3i-G (unknown origin) transfected in HEK293 cells assessed as opening of conductance level O3 measured at -60 mV in presence of glutamate at 2 uM by whole cell patch clamp assay; procedure, shortened: as §1
Glutamate receptor 3 [17] = biological target: T1, Glutamate receptor 3; experiment: Blockade of whole cell current in GluA3i-G (unknown origin) transfected in HEK293 cells assessed as fractional occupancy at level O1 by measuring ratio at -60 mV in presence of glutamate at 2 uM by whole cell patch clamp assay (RVB = 0.16 +/- 0.059); conditions: filed as negative allosteric modulator; procedure, shortened: as §1
Glutamate receptor 3 [18] = biological target: T1, Glutamate receptor 3; experiment: Blockade of whole cell current in GluA3i-G (unknown origin) transfected in HEK293 cells measured at -60 mV in presence of glutamate by whole cell patch clamp assay
Procedure, shortened: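 Whole-cell GluA3 currents were recorded at Vh −60 mV. Glutamate was applied first, then coapplied with inhibitor. Steady-state responses were normalized to currents in 5 mM glutamate in each of 19 cells, with 3–10 cells per concentration. The concentration–effect curve was fitted assuming simple inhibition.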

T1 sequence (P42263 whole entry): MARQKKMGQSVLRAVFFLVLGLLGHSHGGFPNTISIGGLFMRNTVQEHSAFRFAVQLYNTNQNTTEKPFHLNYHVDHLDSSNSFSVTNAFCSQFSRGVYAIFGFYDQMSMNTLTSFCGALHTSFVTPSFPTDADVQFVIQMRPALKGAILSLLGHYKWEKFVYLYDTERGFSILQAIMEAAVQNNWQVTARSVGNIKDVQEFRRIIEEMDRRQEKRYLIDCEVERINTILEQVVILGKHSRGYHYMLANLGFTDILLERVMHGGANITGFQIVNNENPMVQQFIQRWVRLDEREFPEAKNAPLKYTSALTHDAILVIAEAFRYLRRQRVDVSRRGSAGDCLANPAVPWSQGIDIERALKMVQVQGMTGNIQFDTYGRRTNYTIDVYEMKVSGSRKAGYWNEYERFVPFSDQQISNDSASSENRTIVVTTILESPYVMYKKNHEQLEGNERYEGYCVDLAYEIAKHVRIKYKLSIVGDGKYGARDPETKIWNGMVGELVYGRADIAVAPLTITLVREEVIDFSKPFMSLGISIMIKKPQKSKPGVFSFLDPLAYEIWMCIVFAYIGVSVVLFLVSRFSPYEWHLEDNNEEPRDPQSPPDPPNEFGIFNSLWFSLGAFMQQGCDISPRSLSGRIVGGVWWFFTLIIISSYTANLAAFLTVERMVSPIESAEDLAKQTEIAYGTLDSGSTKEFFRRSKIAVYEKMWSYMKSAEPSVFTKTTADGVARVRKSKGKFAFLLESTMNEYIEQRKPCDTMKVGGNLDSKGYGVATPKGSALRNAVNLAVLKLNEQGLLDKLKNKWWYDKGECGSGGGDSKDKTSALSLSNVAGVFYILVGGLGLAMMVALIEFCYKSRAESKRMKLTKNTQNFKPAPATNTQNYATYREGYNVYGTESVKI

In the case of `N#Cc1ccccc1-c1cc(-c2ccccn2)cn(-c2ccccc2)c1=O` [PERAMPANEL], the Ratio (Glutamate receptor 3 [1]) is reported as 0.25, the Activity (Glutamate receptor 3 [2]) is reported as “inactive” and the Ratio (Glutamate receptor 3 [3]) is reported as 0.078. The Ratio (Glutamate receptor 3 [4]) was 0.23, the Activity (Glutamate receptor 3 [5]) was “Active” and the Ratio (Glutamate receptor 3 [6]) was 0.53. For the same compound, the Activity (Glutamate receptor 3 [7]) was “Active”, the Ratio (Glutamate receptor 3 [8]) was 0.3 and the Activity (Glutamate receptor 3 [9]) was “Active”. For the same compound, the Activity (Glutamate receptor 3 [10]) was “inactive”, the Activity (Glutamate receptor 3 [11]) was “inactive” and the Ratio (Glutamate receptor 3 [12]) was 0.001. For the same compound, the Activity (Glutamate receptor 3 [13]) was “Active”, the Ratio (Glutamate receptor 3 [14]) was 0.015 and the Ratio (Glutamate receptor 3 [15]) was 0.13. The Activity (Glutamate receptor 3 [16]) was “inactive”, the Ratio (Glutamate receptor 3 [17]) was 0.49 and the IC50 (Glutamate receptor 3 [18]) was 2.1 µM.
